Experimental data: ChEMBL document CHEMBL4414601 (J Med Chem, 2019)

Tests used:
Plasmodium falciparum [1] = assay: (§1) Antiplasmodial activity against Plasmodium falciparum 3D7A erythrocytic stage assessed as reduction in [3H]hypoxanthine incorporation preincubated for 24 hrs followed by [3H]hypoxanthine addition and measured after 24 hrs by microbeta scintillation counting method; format: functional, organism-based
Summary of the method: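 Nine threefold serial dilutions from 5 μM top concentration. Incubated 24 h at 37 °C under 5% CO2/5% O2/90% N2, then 0.2 μCi [3H]-hypoxanthine per well for another 24 h. Cells harvested on glass fibre filters and counted. Data normalized to compound-free parasitized RBCs; IC50 fitted.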

[2] = Lipophilicity, LogD of compound by reverse phase HPLC analysis
[3] = Permeability of compound by PAMPA
[4] = Clearance in mouse liver microsomes at 0.5 uM measured up to 45 mins in presence of NADPH by HPLC-MS/MS analysis; format: ADME, Microsome
[5] = Clearance in rat liver microsomes at 0.5 uM measured up to 45 mins in presence of NADPH by HPLC-MS/MS analysis; format: ADME, Microsome
[6] = Clearance in human liver microsomes at 0.5 uM measured up to 45 mins in presence of NADPH by HPLC-MS/MS analysis; format: ADME, Microsome
[7] = molecular target: T1, Amine oxidase [flavin-containing] A (Homo sapiens, UniProt P21397); assay: Inhibition of human MAO-A
T1 sequence (P21397 whole entry): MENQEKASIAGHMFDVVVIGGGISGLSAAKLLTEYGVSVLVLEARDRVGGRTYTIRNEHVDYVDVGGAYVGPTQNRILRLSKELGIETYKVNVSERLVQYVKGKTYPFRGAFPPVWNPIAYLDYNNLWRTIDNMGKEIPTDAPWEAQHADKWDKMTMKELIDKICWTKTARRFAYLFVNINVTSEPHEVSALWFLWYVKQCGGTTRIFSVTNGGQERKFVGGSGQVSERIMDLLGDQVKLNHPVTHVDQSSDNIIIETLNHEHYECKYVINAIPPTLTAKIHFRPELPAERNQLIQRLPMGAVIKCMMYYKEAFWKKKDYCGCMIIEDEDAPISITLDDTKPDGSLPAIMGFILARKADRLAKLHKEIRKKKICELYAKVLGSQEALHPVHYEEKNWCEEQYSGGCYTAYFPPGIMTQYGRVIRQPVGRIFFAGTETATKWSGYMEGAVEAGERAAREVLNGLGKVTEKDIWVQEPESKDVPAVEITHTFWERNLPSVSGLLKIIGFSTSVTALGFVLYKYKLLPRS

[8] = molecular target: T2, Aryl hydrocarbon receptor (Homo sapiens, UniProt P35869); assay: Agonist activity at human aryl hydrocarbon receptor
T2 sequence (P35869 whole entry): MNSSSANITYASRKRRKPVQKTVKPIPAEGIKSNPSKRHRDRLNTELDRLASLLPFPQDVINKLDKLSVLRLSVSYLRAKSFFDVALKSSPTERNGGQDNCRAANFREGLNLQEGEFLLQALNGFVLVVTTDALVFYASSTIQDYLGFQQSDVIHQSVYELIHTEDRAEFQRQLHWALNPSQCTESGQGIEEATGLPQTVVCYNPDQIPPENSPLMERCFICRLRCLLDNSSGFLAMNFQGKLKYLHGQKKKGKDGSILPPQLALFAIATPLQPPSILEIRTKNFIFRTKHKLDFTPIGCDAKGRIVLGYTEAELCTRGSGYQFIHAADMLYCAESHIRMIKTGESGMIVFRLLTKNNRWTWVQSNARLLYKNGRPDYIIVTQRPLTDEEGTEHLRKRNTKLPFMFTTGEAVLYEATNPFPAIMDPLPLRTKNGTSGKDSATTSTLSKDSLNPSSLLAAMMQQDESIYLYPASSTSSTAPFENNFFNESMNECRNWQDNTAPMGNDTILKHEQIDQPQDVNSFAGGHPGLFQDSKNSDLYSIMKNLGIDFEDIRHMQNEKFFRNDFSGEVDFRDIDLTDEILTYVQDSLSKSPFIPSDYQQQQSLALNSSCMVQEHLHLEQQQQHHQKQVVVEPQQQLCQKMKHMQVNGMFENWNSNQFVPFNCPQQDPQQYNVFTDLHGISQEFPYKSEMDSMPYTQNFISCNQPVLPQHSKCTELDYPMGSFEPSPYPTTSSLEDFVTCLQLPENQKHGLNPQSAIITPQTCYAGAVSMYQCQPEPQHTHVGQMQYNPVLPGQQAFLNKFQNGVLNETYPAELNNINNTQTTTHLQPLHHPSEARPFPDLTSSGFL

Acetylcholinesterase = Acetylcholinesterase (Homo sapiens, UniProt P22303); assay: Inhibition of AChE (unknown origin)
[9] = molecular target: cGMP-inhibited 3',5'-cyclic phosphodiesterase 3A (Homo sapiens, UniProt Q14432); assay: Inhibition of PDE3A (unknown origin)
[10] = molecular target: Voltage-dependent L-type calcium channel subunit alpha-1C (Homo sapiens, UniProt Q13936); assay: Inhibition of human L-type CaV1.2
Plasmodium falciparum [11] = assay: as §1, with “3D7A harboring with PKG T618Q mutant asexual” for “3D7A”, “for 48” for “for 24”; format: functional, organism-based
[12] = molecular target: Calcium-dependent protein kinase 1 (Plasmodium falciparum, UniProt P62344); assay: Binding affinity to CDPK1 in Plasmodium falciparum 3D7 blood stage extract incubated for 1 hr in presence of ATP-competitive kinase inhibitor by kinobeads based pull down assay; conditions: read-out: Kd(app)
Summary of the method: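 Chemoproteomic competition used kinobeads or Sepharose beads derivatized with ligand at 1 mM. Free compound was tested at six concentrations between 0.08 and 20 μM, in two independent experiments. Proteins were SP3-digested, TMT 10-plex labelled and measured by LC-MS/MS. IC50s came from competition curves, and apparent Kd was corrected for protein depletion by the beads.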

[13] = Binding affinity to GSK3 in Plasmodium falciparum 3D7 blood stage extract incubated for 1 hr in presence of ATP-competitive kinase inhibitor by kinobeads based pull down assay; conditions: read-out: Kd(app)
Summary of the method: (§2)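 The free compound competed over six concentrations from 0.08 to 20 μM. Proteins were digested by a modified SP3 protocol, labelled with TMT 10-plex and quantified by LC-MS/MS. Apparent Kd was derived from IC50 corrected for bead depletion. Two independent experiments were run.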

[14] = Binding affinity to SRPK2 in Plasmodium falciparum 3D7 blood stage extract incubated for 1 hr in presence of ATP-competitive kinase inhibitor by kinobeads based pull down assay; conditions: read-out: Kd(app); summary of the method: as §2

Chain of Acetylcholinesterase (P22303 whole entry): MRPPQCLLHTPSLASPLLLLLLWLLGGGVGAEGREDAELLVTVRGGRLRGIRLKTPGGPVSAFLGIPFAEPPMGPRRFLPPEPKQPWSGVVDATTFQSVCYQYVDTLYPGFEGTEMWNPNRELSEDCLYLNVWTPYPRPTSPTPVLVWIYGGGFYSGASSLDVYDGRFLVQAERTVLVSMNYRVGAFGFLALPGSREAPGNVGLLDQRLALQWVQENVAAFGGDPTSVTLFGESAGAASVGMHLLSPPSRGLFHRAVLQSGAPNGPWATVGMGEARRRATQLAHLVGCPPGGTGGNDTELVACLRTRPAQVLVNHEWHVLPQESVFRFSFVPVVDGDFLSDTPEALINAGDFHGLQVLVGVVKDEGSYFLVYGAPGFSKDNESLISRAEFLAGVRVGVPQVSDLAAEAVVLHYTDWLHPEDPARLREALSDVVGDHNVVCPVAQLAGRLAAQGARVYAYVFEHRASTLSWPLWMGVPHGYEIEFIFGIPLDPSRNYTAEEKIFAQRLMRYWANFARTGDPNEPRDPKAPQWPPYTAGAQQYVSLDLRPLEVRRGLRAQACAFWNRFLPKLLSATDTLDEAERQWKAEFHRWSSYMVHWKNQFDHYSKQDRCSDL
Chain of Calcium-dependent protein kinase 1 (P62344 whole entry): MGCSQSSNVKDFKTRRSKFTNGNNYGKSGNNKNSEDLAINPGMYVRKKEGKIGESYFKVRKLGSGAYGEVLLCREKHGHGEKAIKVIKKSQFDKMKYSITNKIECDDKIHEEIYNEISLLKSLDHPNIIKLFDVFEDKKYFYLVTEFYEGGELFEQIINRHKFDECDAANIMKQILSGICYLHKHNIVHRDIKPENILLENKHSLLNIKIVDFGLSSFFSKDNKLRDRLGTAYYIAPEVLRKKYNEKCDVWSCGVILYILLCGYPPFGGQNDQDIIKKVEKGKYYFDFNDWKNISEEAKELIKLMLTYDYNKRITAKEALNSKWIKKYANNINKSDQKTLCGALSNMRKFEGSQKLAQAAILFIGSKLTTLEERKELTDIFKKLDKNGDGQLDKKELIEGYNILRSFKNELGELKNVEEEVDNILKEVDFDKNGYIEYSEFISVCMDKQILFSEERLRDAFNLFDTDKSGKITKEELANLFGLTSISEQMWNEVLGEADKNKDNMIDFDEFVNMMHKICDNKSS
Chain of cGMP-inhibited 3',5'-cyclic phosphodiesterase 3A (Q14432 whole entry): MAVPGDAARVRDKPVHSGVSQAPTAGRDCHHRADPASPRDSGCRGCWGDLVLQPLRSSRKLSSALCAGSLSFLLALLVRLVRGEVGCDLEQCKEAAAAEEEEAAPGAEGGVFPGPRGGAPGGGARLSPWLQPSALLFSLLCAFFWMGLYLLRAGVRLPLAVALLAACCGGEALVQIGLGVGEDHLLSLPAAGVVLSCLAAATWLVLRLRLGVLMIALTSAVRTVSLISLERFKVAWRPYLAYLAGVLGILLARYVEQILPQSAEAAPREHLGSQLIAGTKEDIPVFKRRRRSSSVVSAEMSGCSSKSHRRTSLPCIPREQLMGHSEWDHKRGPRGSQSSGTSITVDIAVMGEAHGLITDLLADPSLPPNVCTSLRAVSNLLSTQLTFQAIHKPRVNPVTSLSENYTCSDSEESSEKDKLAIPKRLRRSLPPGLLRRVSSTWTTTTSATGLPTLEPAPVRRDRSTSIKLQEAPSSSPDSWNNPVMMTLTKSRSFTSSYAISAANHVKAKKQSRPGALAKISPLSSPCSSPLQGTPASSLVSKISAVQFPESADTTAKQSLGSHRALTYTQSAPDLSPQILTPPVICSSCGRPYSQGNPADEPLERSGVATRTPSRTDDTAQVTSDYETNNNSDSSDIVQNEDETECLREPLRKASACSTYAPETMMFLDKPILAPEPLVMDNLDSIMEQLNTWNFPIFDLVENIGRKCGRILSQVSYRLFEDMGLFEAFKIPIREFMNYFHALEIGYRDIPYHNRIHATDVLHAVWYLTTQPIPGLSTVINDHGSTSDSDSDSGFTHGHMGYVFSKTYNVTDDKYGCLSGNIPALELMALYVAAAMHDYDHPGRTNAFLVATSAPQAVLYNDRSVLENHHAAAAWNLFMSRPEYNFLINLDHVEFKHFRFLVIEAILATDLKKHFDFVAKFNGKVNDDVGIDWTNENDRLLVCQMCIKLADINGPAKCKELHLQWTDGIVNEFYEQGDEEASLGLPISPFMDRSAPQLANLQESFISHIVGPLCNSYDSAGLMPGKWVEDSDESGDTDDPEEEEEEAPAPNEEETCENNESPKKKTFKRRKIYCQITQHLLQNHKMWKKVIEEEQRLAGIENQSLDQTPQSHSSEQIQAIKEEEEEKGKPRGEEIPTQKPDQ
Chain of Voltage-dependent L-type calcium channel subunit alpha-1C (Q13936 whole entry): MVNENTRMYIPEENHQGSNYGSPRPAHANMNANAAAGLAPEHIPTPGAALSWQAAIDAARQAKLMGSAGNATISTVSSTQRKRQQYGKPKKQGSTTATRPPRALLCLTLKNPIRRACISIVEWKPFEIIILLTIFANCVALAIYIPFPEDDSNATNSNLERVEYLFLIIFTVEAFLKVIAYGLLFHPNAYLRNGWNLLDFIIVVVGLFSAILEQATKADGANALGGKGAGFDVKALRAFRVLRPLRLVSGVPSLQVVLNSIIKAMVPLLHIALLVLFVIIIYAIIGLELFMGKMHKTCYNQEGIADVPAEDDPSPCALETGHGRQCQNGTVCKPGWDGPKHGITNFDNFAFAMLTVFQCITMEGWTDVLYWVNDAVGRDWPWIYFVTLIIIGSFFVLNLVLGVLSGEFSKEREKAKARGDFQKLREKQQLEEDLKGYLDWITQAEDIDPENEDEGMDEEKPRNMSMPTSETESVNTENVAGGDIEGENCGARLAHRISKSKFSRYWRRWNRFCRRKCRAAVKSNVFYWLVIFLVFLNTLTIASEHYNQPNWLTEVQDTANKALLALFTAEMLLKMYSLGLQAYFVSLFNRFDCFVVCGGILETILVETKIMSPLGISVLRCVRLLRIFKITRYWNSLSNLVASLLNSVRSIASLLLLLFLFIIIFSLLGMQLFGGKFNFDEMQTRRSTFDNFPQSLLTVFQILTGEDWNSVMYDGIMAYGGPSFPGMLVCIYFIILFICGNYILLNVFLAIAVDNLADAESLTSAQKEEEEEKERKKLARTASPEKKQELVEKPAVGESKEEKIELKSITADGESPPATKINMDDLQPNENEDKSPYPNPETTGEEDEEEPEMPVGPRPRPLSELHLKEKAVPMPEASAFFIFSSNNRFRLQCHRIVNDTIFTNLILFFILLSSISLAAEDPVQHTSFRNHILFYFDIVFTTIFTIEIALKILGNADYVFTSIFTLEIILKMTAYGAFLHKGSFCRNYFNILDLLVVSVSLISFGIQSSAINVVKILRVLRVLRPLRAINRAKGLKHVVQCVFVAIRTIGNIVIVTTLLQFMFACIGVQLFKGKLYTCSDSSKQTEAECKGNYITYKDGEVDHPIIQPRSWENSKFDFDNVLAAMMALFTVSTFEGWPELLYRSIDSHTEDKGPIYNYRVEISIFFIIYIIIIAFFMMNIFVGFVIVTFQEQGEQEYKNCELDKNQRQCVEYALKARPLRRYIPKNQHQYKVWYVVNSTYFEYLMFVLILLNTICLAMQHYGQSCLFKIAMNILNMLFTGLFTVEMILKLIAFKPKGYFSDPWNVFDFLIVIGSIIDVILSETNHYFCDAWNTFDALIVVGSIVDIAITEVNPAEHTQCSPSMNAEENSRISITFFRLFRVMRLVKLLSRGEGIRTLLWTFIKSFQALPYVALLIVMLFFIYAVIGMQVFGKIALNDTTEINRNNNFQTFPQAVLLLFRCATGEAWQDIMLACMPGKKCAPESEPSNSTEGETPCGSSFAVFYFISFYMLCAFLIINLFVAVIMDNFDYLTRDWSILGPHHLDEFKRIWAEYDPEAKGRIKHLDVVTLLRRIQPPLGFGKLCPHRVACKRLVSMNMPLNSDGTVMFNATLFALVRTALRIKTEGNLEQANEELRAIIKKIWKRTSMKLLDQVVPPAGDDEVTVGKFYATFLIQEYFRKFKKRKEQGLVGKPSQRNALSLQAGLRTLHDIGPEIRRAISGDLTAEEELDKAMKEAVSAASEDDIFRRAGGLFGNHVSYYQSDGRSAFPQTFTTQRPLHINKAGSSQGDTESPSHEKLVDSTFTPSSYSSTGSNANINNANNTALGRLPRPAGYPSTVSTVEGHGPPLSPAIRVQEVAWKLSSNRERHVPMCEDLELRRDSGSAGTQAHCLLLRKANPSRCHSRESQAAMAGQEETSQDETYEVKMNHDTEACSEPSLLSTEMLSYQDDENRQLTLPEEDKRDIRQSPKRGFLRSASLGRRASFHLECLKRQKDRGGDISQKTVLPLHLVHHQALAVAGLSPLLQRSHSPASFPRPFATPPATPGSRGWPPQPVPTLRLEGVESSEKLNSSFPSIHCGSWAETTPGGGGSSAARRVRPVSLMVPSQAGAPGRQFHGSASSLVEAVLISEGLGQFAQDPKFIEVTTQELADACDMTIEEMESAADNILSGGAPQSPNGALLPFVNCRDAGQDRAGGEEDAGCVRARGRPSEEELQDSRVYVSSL

For `Cc1cc(Nc2nccc(-c3sc(C4CCNCC4)nc3-c3ccc(F)cc3)n2)ccn1`, the EC50 (Plasmodium falciparum [1]) was 160 nM, the chromatographic logD [2] was 2.54 and the Papp [3] was 21 ×10⁻⁶ cm/s. For the same molecule, the CLH [4] was 1.62 mL/min/g, the CLH [5] was 0.87 mL/min/g and the CLH [6] was 0.96 mL/min/g. The IC50 [7] was greater than 100000 nM, the EC50 [8] was greater than 50000 nM and the IC50 (Acetylcholinesterase) was 400 nM. The IC50 [9] was greater than 100000 nM, the IC50 [10] was greater than 30000 nM and the EC50 (Plasmodium falciparum [11]) was 150 nM. For the same molecule, the Kd [12] was 50 nM, the Kd [13] was 90 nM and the Kd [14] was 190 nM.
